The values below come from ChEMBL document CHEMBL1129731, “The chemistry of pseudomonic acid. 17. Dual-action C-1 oxazole derivatives of pseudomonic acid having an extended spectrum of antibacterial activity” (J Med Chem, 1996).

pIC50: −log10 of the molar value. Values after ≈ are worked out from the molar mass of the structure shown.

Data set [1] has as its system Staphylococcus aureus. The data set is described as follows: Minimal inhibitory concentration against Staphylococcus aureus Smith. In kind it is functional. Summed up:
(§1)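 Broth microdilution in Mueller–Hinton broth; overnight broth cultures added to final 5 × 10^5 cfu/mL; incubated 37 °C, 18 h. MIC (µg/mL) taken as lowest concentration inhibiting growth.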

Data set [2] relates to Mus musculus. The data set is described as follows: Total […] dose against Staphylococcus aureus after sc administration (1+5 hr post infection) to mouse. In kind it is organism-based. Particulars: in vivo. Summed up: (§2)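 CD1 male mice, groups of five, infected ip with S. aureus Smith, 1.3 × 10^10 cfu (po groups) or 5 × 10^9 cfu (sc groups); dosed po or sc at 1 + 5 h postinfection, 0.2 mL/mouse. CD50 = total dose protecting 50% of mice from death, scored day 2 postinfection.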

Data set [3] relates to Mus musculus. The data set is described as follows: Total […] dose against Staphylococcus aureus after po administration (1+5 hr post infection) to mouse. Type of data set: organism-based. Particulars: in vivo. Summed up:
as §2

Another data set deals with Moraxella catarrhalis. The data set is described as follows: compound was tested for antibacterial activity against Moraxella catarrhalis 1502. Type of data set: functional. Summed up:
(§3)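 Broth microdilution in Mueller–Hinton broth supplemented (final) with 5% heat-inactivated horse serum, 0.02 mg/mL hematin and 0.08 mg/mL NAD; inoculum 5 × 10^5 cfu/mL from overnight broth cultures; 37 °C for 18 h; MIC (µg/mL) read as lowest concentration inhibiting growth.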

For data set [4], the system named is Staphylococcus epidermidis. The data set is described as follows: compound was tested for antibacterial activity aagainst Staphylococcus epidermidis PHLN 20. Type of data set: functional. Summed up:
as §1

The test system of data set [5] is Staphylococcus aureus. The data set is described as follows: compound was tested for antibacterial activity against Staphylococcus aureus F 89. In kind it is functional. Summed up: as §1
Another data set deals with Klebsiella pneumoniae. The data set is described as follows: compound was tested for antibacterial activity against Klebsiella pneumoniae E70. In kind it is functional. Summed up: as §1
In a further data set the test system is Pseudomonas aeruginosa. The data set is described as follows: compound was tested for antibacterial activity against Pseudomonas aeruginosa K799 wt. In kind it is functional. Summed up: as §1
The subject of another data set is Escherichia coli. The data set is described as follows: compound was tested for antibacterial activity against Escherichia coli DC2. Type of data set: functional. Summed up:
as §1

Data set [6] concerns Isoleucine--tRNA ligase (Staphylococcus aureus). The data set is described as follows: Inhibitory activity against isoleucyl-tRNA synthetase (IRS) of Staphylococcus aureus NCTC 6571.
The target of data set [7] is T1, Isoleucine--tRNA ligase (Staphylococcus aureus, UniProt P41972).
T1 sequence (P41972 whole entry): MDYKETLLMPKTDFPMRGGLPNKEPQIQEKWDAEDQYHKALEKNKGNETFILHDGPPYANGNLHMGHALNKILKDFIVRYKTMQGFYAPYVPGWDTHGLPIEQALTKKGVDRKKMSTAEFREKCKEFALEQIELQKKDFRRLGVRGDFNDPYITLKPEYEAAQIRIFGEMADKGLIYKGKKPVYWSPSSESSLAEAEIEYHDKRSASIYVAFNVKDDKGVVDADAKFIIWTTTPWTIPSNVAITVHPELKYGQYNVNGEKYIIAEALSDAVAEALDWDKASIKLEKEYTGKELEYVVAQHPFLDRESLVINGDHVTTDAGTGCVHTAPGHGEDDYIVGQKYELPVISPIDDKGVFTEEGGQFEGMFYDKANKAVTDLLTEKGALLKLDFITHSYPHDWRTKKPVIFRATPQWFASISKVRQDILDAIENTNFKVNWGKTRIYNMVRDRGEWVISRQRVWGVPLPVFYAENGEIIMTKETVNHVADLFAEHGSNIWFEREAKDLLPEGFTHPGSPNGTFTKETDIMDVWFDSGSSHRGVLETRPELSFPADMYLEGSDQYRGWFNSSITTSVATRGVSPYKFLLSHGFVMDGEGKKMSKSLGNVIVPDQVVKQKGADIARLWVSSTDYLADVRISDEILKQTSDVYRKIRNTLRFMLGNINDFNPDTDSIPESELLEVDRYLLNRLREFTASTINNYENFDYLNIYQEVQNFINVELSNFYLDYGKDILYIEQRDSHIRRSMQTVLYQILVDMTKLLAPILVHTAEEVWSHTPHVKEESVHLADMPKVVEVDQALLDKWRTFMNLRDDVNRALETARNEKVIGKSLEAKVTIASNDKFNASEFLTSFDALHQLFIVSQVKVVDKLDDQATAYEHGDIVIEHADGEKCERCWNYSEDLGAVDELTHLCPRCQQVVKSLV
The data set is described as follows: Inhibitory activity against isoleucyl-tRNA synthetase (IRS) of Staphylococcus aureus C 7.

Data set [8] concerns Staphylococcus aureus. The data set is described as follows: Minimum inhibitory concentration against Staphylococcus aureus C 7. Type of data set: functional. Summed up: as §1
A further data set deals with Enterococcus faecalis. The data set is described as follows: compound was tested for antibacterial activity against Ent. faecalis I. In kind it is functional. Summed up: as §1
In the next data set the test system is Proteus mirabilis. The data set is described as follows: compound was tested for antibacterial activity against Pr. mirabilis C889. In kind it is functional. Summed up:
as §1

The subject of another data set is Streptococcus pyogenes. The data set is described as follows: compound was tested for antibacterial activity against Streptococcus pyogenes CN10. Type of data set: functional. Summed up:
as §3

In data set [9] the test system is Staphylococcus aureus. The data set is described as follows: compound was tested for antibacterial activity against Staphylococcus aureus NCTC 6571. In kind it is functional. Summed up: as §1
The target in data set [10] is T1, Isoleucine--tRNA ligase. The data set is described as follows: Inhibitory activity against isoleucyl-tRNA synthetase (IRS) of Staphylococcus aureus 11481.
Another data set relates to Streptococcus pneumoniae. The data set is described as follows: compound was tested for antibacterial activity against Strep. pneumoniae 1761. Type of data set: functional. Summed up: as §3
Another data set concerns Haemophilus influenzae. The data set is described as follows: compound was tested for antibacterial activity against Haemophilus influenzae Q1. Type of data set: functional. Summed up: as §3
A further data set has as its system Bacteroides fragilis. The data set is described as follows: compound was tested for antibacterial activity against Bacteroides fragilis NCTC 10581. Type of data set: functional.

In the case of `CC1(C)S[C@@H]2[C@H](NC(=O)[C@H](N)c3ccc(O)cc3)C(=O)N2[C@H]1C(=O)O` [AMOXICILLIN], the MIC against Staphylococcus aureus [1] is 0.25 µg/mL (≈ 0.684 µM). Also, the results for the CD50 with Mus musculus [2] and in the data set with Mus musculus [3] were 0.28 mg/kg and 0.24 mg/kg, respectively.
By IC50 is commonly meant the concentration needed to halve the response being measured. Low values mean greater potency in that assay, high ones weaker potency in that assay. A word on the pIC50: it is the IC50 on a negative log10 scale, so that one unit is a factor of ten. A higher pIC50 goes with a small IC50. With `C/C(=C\C(=O)OCCCCCCCCC(=O)O)C[C@@H]1OC[C@H](C[C@@H]2O[C@H]2[C@@H](C)[C@H](C)O)[C@@H](O)[C@H]1O` [MUPIROCIN], the MIC in the data set with Moraxella catarrhalis was 0.5 µg/mL (≈ 0.999 µM); in [4], 0.125 µg/mL (≈ 0.25 µM); against Staphylococcus aureus [5] it was greater than 64 µg/mL; in the data set on Klebsiella pneumoniae it was greater than 64 µg/mL; against Pseudomonas aeruginosa it was greater than 64 µg/mL; in the data set on Escherichia coli it was 0.13 µg/mL (≈ 0.26 µM). The MIC in the data set with Staphylococcus aureus [8] was greater than 2050 µg/mL; against Enterococcus faecalis it was 32 µg/mL (≈ 63.9 µM); in the data set on Proteus mirabilis, greater than 64 µg/mL; in the data set on Streptococcus pyogenes, less than 0.06 µg/mL; with Staphylococcus aureus [9] it was less than 0.06 µg/mL; against Streptococcus pneumoniae it was less than 0.06 µg/mL. In addition, the MIC against Haemophilus influenzae was less than 0.06 µg/mL; in the data set with Bacteroides fragilis, greater than 64 µg/mL. In addition, in data set [6], the IC50 amounted to 0.0008 µg/mL (≈ 0.0016 µM). Also, the pIC50 at Isoleucine--tRNA ligase [7] is 4.40; against Isoleucine--tRNA ligase [10] it was 6.55.
